Experimental data from ChEMBL document CHEMBL1139469, “Synthesis and 3D QSAR of new pyrazolo[3,4-b]pyridines: potent and selective inhibitors of A1 adenosine receptors” (J Med Chem, 2005).

Key:
[1] = biological target: T1, Adenosine receptor A3 (Homo sapiens) (UniProt P0DMS8); assay: Displacement of [125I]AB-MECA from human adenosine A3 receptor expressed in CHO cells at 10 uM
T1 sequence (whole entry): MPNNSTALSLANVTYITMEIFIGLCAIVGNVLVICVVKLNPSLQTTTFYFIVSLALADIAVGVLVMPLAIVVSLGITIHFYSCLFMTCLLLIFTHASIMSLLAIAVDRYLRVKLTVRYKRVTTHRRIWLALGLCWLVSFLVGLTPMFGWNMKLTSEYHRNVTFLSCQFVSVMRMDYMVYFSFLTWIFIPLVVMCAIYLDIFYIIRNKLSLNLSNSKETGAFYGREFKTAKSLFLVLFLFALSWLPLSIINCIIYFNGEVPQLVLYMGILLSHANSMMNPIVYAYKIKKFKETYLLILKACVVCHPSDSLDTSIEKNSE

[2] = biological target: Adenosine receptor A1 (Bos taurus) (UniProt P28190); assay: Displacement of [3H]DPCPX from bovine adenosine A1 receptor in bovine cortical membranes
Adenosine receptor A1 [3] = biological target: T2, Adenosine receptor A1 (Homo sapiens, UniProt P30542); assay: Displacement of [3H]DPCPX from human adenosine A1 receptor expressed in CHO cells; type: cell-based
T2 sequence (P30542 whole entry): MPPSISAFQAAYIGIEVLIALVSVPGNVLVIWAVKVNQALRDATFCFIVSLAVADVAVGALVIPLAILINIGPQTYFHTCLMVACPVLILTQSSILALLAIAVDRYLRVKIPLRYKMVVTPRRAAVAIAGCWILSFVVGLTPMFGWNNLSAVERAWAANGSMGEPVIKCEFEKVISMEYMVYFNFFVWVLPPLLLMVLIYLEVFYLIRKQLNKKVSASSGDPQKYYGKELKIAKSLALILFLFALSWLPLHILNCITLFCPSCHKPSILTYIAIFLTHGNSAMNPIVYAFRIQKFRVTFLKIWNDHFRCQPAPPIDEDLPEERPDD
Outline: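 Binding used CHO cells transfected with human A1 receptor, with displacement of specific [3H]DPCPX binding. Ligands were in DMSO diluted into buffer, with no more than 2% DMSO final, over at least six concentrations spanning 3 orders of magnitude. Ki values were means ± SEM of three separate assays, each performed in triplicate.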

Adenosine receptor A1 [4] = biological target: T3, Adenosine receptor A1 (Bos taurus, UniProt P28190); assay: Displacement of [3H]DPCPX from adenosine A1 receptor in bovine cerebral cortical membranes; type: cell membranes
T3 sequence (P28190 whole entry): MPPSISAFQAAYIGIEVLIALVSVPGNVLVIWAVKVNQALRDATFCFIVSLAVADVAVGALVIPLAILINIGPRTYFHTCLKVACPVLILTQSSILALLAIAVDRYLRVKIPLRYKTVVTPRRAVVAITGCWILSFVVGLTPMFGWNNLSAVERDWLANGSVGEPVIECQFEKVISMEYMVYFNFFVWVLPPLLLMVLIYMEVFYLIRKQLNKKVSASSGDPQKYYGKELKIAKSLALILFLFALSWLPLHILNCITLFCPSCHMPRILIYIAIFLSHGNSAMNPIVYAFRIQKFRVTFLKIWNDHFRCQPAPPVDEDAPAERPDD
Outline: (§1)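 [3H]DPCPX was displaced from A1 sites in bovine cortical membranes. Compounds were taken up in DMSO and diluted in assay buffer, with DMSO at 2% or less final. Ki used at least six concentrations across 3 orders of magnitude and was the mean ± SEM of three independent assays in triplicate.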

[5] = tested on: Adenosine receptor A2a (Bos taurus); assay: Displacement of [3HCGS21680 from adenosine A2A receptor in bovine striatal membranes at 10 uM
[6] = biological target: T4, Adenosine receptor A1 (Bos taurus) (UniProt P28190); assay: Displacement of [3H]DPCPX from adenosine A1 receptor in bovine cerebral cortical membranes at 10 uM; type: cell membranes
T4 sequence (whole entry): T3 sequence (P28190 whole entry)
Outline: as §1

[7] = biological target: Adenosine receptor A2a (Bos taurus); assay: Displacement of [3H]CGS-21680 from adenosine A2A receptor in bovine striatal membranes

| SMILES | inhibition [1] | Ki [2] | Ki (Adenosine receptor A1 [3]) | Ki (Adenosine receptor A1 [4]) | inhibition [5] | inhibition [6] | Ki [7] |
| --- | --- | --- | --- | --- | --- | --- | --- |
| CC(C)OC(=O)c1cnc2c(cnn2CC(Cl)c2ccccc2)c1N1CCCC1 (stereo unspecified) |  | 1 µM |  | 1.08 µM | 30% |  |  |
| CCCCOC(=O)c1cnc2c(cnn2CC(Cl)c2ccccc2)c1NC1CC1 (stereo unspecified) | 0% | 1 µM |  | 0.895 µM | 11% |  |  |
| CC(C)OC(=O)c1cnc2c(cnn2CC(Cl)c2ccccc2)c1N1CCOCC1 (stereo unspecified) |  | 2 µM |  | 1.82 µM |  |  |  |
| CCCCOC(=O)c1cnc2c(cnn2CC(Cl)c2ccccc2)c1NCc1ccccc1 (stereo unspecified) |  | 10 µM |  |  | 5% | 27% |  |
| CCCOC(=O)c1cnc2c(cnn2CC(Cl)c2ccccc2)c1N1CCCC1 (stereo unspecified) |  | 3.16 µM |  | 2.97 µM |  |  |  |
| CCCOC(=O)c1cnc2c(cnn2CC(Cl)c2ccccc2)c1NC1CC1 (stereo unspecified) | 2% |  |  |  |  |  |  |
| CCCCOC(=O)c1cnc2c(cnn2CC(Cl)c2ccccc2)c1N1CCCC1 (stereo unspecified) |  | 2 µM |  | 1.89 µM | 45% |  |  |
| CCCOC(=O)c1cnc2c(cnn2CC(Cl)c2ccccc2)c1N1CCOCC1 (stereo unspecified) |  | 2 µM |  | 2.15 µM | 31% |  |  |
| CCOC(=O)c1cnc2c(cnn2CC(Cl)c2ccccc2)c1NCCc1cccc(Cl)c1 (stereo unspecified) |  | 0.2 µM |  | 0.178 µM |  |  |  |
| CCCNc1c(C(=O)OC)cnc2c1cnn2CC(Cl)c1ccccc1 (stereo unspecified) |  | 0.158 µM |  | 0.17 µM |  |  | 7.67 µM |
| COC(=O)c1cnc2c(cnn2CC(Cl)c2ccccc2)c1NC1CC1 (stereo unspecified) |  | 0.251 µM |  | 0.251 µM |  |  |  |
| CCCCOC(=O)c1cnc2c(cnn2CC(Cl)c2ccccc2)c1NCCC (stereo unspecified) |  | 1 µM |  | 0.959 µM | 20% |  |  |
| CCCCOC(=O)c1cnc2c(cnn2CC(Cl)c2ccccc2)c1N1CCOCC1 (stereo unspecified) |  | 10 µM |  |  | 16% | 63% |  |
| CCCOC(=O)c1cnc2c(cnn2CC(Cl)c2ccccc2)c1NCc1ccccc1 (stereo unspecified) |  | 1.26 µM |  | 1.37 µM |  |  |  |
| CCC(C)OC(=O)c1cnc2c(cnn2CC(Cl)c2ccccc2)c1NC1CC1 (stereo unspecified) |  | 0.2 µM |  | 0.197 µM | 33% |  |  |
| CC(C)OC(=O)c1cnc2c(cnn2CC(Cl)c2ccccc2)c1NCc1ccccc1 (stereo unspecified) |  | 0.631 µM |  | 0.559 µM |  |  |  |
| CCCCNc1nc(SC)nc2c1cnn2CC(Cl)c1ccccc1 (stereo unspecified) |  | 2 µM |  |  |  |  |  |
| Cc1ccc2c(O)ccnc2n1 |  | 7.94 µM |  |  |  |  |  |
| Cc1cc(O)c2ccc(=O)[nH]c2n1 |  | 10 µM |  |  |  |  |  |
| COc1ccc(-c2nnc3nc4ccccc4n3c2O)cc1OC |  | 2 µM |  |  |  |  |  |
| CCCNc1nc(SC)nc2c1cnn2CC(Cl)c1ccccc1 (stereo unspecified) |  | 1 µM |  |  |  |  |  |
| CCCNc1c(C(=O)OCCC)cnc2c1cnn2CC(Cl)c1ccccc1 (stereo unspecified) |  | 0.158 µM |  | 0.145 µM |  |  | 1.39 µM |
| Cn1c(=O)ccc2c(O)cc(-c3ccccc3)nc21 |  | 5.01 µM |  |  |  |  |  |
| CC(=O)Nc1ccc2c(O)cc(-c3ccccc3)nc2n1 |  | 0.316 µM |  |  |  |  |  |
| COC(=O)c1cnc2c(cnn2CC(Cl)c2ccccc2)c1N1CCOCC1 (stereo unspecified) |  | 10 µM |  |  | 0% | 51% |  |
| Cc1ccc2c(Cl)cc(-c3ccccc3)nc2n1 |  | 1 µM |  |  |  |  |  |
| COC(=O)c1cnc2c(cnn2CC(Cl)c2ccccc2)c1N1CCCC1 (stereo unspecified) |  | 3.98 µM |  | 4.24 µM | 0% |  |  |

Next, values leading:

| inhibition [1] | Ki [2] | Ki (Adenosine receptor A1 [3]) | Ki (Adenosine receptor A1 [4]) | inhibition [5] | inhibition [6] | Ki [7] | SMILES |
| --- | --- | --- | --- | --- | --- | --- | --- |
| 37% | 0.0126 µM | 0.016 µM | 0.012 µM | 30% |  |  | CCOC(=O)c1cnc2c(cnn2CC(Cl)c2ccccc2)c1NCCc1ccc(F)cc1 (stereo unspecified) |
|  | 0.0398 µM |  | 0.041 µM | 27% |  |  | CC(C)OC(=O)c1cnc2c(cnn2CC(Cl)c2ccccc2)c1NCCc1ccc(Cl)cc1 (stereo unspecified) |
|  | 0.0631 µM |  | 0.063 µM | 4% |  |  | Cc1ccc(CCNc2c(C(=O)OCC3CC3)cnc3c2cnn3CC(Cl)c2ccccc2)cc1 (stereo unspecified) |
|  | 0.0501 µM |  | 0.048 µM | 26% |  |  | Cc1ccc(CCNc2c(C(=O)OC(C)C)cnc3c2cnn3CC(Cl)c2ccccc2)cc1 (stereo unspecified) |
|  | 0.0794 µM |  | 0.076 µM |  |  |  | CCOC(=O)c1cnc2c(cnn2CC(Cl)c2ccccc2)c1NCCc1ccccc1Cl (stereo unspecified) |
|  | 0.1 µM |  | 0.1 µM | 14% |  |  | CC(C)OC(=O)c1cnc2c(cnn2CC(Cl)c2ccccc2)c1NCCc1cccc(Cl)c1 (stereo unspecified) |
| 40% | 0.0158 µM | 0.148 µM | 0.015 µM | 26% |  |  | COC(=O)c1cnc2c(cnn2CC(Cl)c2ccccc2)c1NCCc1ccc(C)cc1 (stereo unspecified) |
|  | 0.0631 µM |  | 0.062 µM | 46% |  |  | CCC(C)OC(=O)c1cnc2c(cnn2CC(Cl)c2ccccc2)c1NCCc1ccccc1 (stereo unspecified) |
|  | 0.126 µM |  | 0.13 µM |  |  |  | CCCOC(=O)c1cnc2c(cnn2CC(Cl)c2ccccc2)c1NCCc1ccccc1 (stereo unspecified) |
|  | 0.0316 µM |  | 0.033 µM | 25% |  |  | CCOC(=O)c1cnc2c(cnn2CC(Cl)c2ccccc2)c1NCCc1cccc(F)c1 (stereo unspecified) |
| 49% | 0.01 µM | 0.025 µM | 0.01 µM |  |  |  | CCOC(=O)c1cnc2c(cnn2CC(Cl)c2ccccc2)c1NCCc1ccc(OC)cc1 (stereo unspecified) |
|  | 0.1 µM |  | 0.109 µM | 23% |  |  | CCCNc1c(C(=O)OCC2CC2)cnc2c1cnn2CC(Cl)c1ccccc1 (stereo unspecified) |
| 0% | 0.0316 µM |  | 0.031 µM |  |  | 1.52 µM | CC(C)OC(=O)c1cnc2c(cnn2CC(Cl)c2ccccc2)c1NCCc1ccccc1 (stereo unspecified) |
| 0% | 0.0794 µM |  | 0.088 µM |  |  | 1.23 µM | COC(=O)c1cnc2c(cnn2CC(Cl)c2ccccc2)c1NCCc1ccccc1 (stereo unspecified) |
|  | 0.126 µM |  | 0.141 µM |  |  |  | COC(=O)c1cnc2c(cnn2CC(Cl)c2ccccc2)c1NCc1ccccc1 (stereo unspecified) |
|  | 0.0501 µM |  | 0.048 µM | 54% |  |  | O=C(OCC1CC1)c1cnc2c(cnn2CC(Cl)c2ccccc2)c1NCCc1ccccc1 (stereo unspecified) |
|  | 0.0398 µM |  | 0.044 µM | 13% |  |  | CC(C)OC(=O)c1cnc2c(cnn2CC(Cl)c2ccccc2)c1NCCc1ccccc1Cl (stereo unspecified) |
| 38% | 0.02 µM |  | 0.022 µM |  |  |  | CCOC(=O)c1cnc2c(cnn2CC(Cl)c2ccccc2)c1NCCc1ccc(C)cc1 (stereo unspecified) |
|  | 0.0501 µM |  | 0.051 µM | 40% |  |  | CCCNc1c(C(=O)OC(C)CC)cnc2c1cnn2CC(Cl)c1ccccc1 (stereo unspecified) |
| 53% | 0.0158 µM | 0.029 µM | 0.016 µM |  |  |  | CCOC(=O)c1cnc2c(cnn2CC(Cl)c2ccccc2)c1NCCc1ccccc1F (stereo unspecified) |
|  | 0.000631 µM |  |  |  |  |  | CN(C)c1ccc2c(O)cc(-c3ccccc3)nc2n1 |
|  | 0.0794 µM |  |  |  |  |  | O=c1n(-c2ccc(Cl)cc2)nc2c(NC3CCCCC3)nc3ccccc3n12 |
| 46% | 0.02 µM | 0.153 µM | 0.019 µM | 63% |  |  | CCOC(=O)c1cnc2c(cnn2CC(Cl)c2ccccc2)c1NCCc1ccc(Cl)cc1 (stereo unspecified) |
|  | 0.0251 µM |  |  |  |  |  | Oc1cc(-c2ccccc2)nc2nc(Oc3ccccc3)ccc12 |
| 0% | 0.02 µM |  | 0.024 µM | 11% |  |  | CCCNc1c(C(=O)OC(C)C)cnc2c1cnn2CC(Cl)c1ccccc1 (stereo unspecified) |
|  | 0.000158 µM |  |  |  |  |  | Oc1cc(-c2ccccc2)nc2nc(Cl)ccc12 |
| 0% | 0.0316 µM |  | 0.036 µM |  |  |  | CC(C)OC(=O)c1cnc2c(cnn2CC(Cl)c2ccccc2)c1NC1CC1 (stereo unspecified) |
|  | 0.1 µM |  |  |  |  |  | O=C(Nc1nc2ccccc2n2c(=O)n(-c3ccc(Cl)cc3)nc12)c1ccccc1 |
|  | 0.0316 µM |  |  |  |  |  | Nc1nc2ccccc2n2c(=O)n(-c3cccc(F)c3)nc12 |
